# Screening data as filed in PubChem BioAssay.
# The list is not random: actives were taken first. Their share in the collection is about 1.9%.
# MBD2 inh – inhibitors of human MBD2 binding to methylated oligonucleotide | 0.31% of 370,000 active | TR-FRET | Q9UBB5 | AID 686964 | inhibition, % at 4.4 µM; in the data active means inhibition above about 13%
# Target sequence (Q9UBB5 whole entry, looked up): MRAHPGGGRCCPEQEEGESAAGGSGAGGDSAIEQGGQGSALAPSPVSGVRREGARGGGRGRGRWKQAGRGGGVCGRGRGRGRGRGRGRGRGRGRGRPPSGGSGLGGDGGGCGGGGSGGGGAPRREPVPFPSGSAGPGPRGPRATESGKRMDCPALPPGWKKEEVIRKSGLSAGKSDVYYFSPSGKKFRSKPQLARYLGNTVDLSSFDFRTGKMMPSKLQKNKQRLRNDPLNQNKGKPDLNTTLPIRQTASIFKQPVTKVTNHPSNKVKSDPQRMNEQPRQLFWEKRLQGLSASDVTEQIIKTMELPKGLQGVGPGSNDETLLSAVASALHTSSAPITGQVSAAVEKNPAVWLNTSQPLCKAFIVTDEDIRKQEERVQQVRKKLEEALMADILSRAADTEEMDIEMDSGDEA
# LEDGF integ inh – blocks HIV-1 LEDGF/p75-dependent DNA integration. TR-FRET IN-LEDGF/p75 DNA integration, Eu/Cy5. inhibition, % at 3.7 µM. 0.64% of 370,000 active. AID 743269;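 active means inhibition above the screen-wide mean plus 3 SD, cut at about 13% in these data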;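 further: signal is the Cy5 over europium emission ratio at 671 and 618 nm; 0% = plate median of compound wells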
# UHRF1 MBD2 ctr – UHRF1 methyl-DNA binding inhibition; UHRF1 binding to methylated oligo, TR-FRET; AID 687016; inhibition, % at 4.4 µM; Q96T88; 0.75% of 370,000 active; in the data active means inhibition above about 21%;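 further: UHRF1 SRA domain binding a hemimethylated CpG hairpin DNA probe; 0% = median of test compound wells and 100% = reference inhibitor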
# Rin1 Abl inh – human Rin1-Abl interaction inhibition; P00519+Q13671; TR-FRET Rin1/Abl binding, biochemical; inhibition, % at 7.35 µM; 0.4% of 360,000 active; in the data active means inhibition above about 5%, passing the limit was not always enough
# TDP2 inh – blocks human TDP2 phosphodiesterase activity; O95551; recombinant TDP2, T5PNP hydrolysis, p-nitrophenol absorbance 415 nm; inhibition, % at 12.8 µM; 0.34% of 370,000 active; AID 720702;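 active means inhibition above the mean of all tested compounds plus 3 SD, set per campaign, cut at about 25% in these data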;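 further: 0% = DMSO with enzyme and 100% = buffer with substrate but no TDP2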
#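 Material: recombinant human TDP2; quantity: TDP2 enzyme at 120 nM final; medium: Tris-HCl pH 7.5 with MgCl2; compound: single concentration, 12.8 µM nominal, with 1% DMSO; incubation: 2 h enzyme incubation at 37 °C; signal: epi absorbance; measure: percent inhibition; benchmarks: high control without enzyme, low control DMSO plus TDP2; repeats: singlicate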
# Rin1-Abl confirm – Rin1-Abl interaction inhibition confirmation; TR-FRET Rin1-Abl binding, purified proteins; shares compounds with Rin1 Abl inh; inhibition, % at 7.35 µM; 49% of 1,300 active
# GFP quencher – counter-screen for Rin1-Abl inhibitors: GFP fluorescence quenchers; inhibition, % at 6.75 µM; shares compounds with Rin1 Abl inh; inhibitors/quenchers counterscreen; 8.5% of 1,300 active;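 further: ABL1-eGFP fusion protein alone without its partner RIN1-SBP; 0% = protein with vehicle and 100% = wells lacking protein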
# * hit, by the source's call; nt = not tested or not shown. Unless noted, no stated cut-off is given here; in the data, active means inhibition above about 6.5%; inactive means the rest.
SMILES,MBD2 inh,LEDGF integ inh,UHRF1 MBD2 ctr,Rin1 Abl inh,TDP2 inh,Rin1-Abl confirm,GFP quencher
CC1=NN(c2ccc(C(=O)O)c(N)c2)C(=O)C1,0.7,30.6*,27.8*,11.9*,15.2,7.1*,-0.3
CCCCCCCCSc1n[nH]c(N)n1,-3.5,3.6,-2.9,2.7,5.7,nt,nt
COc1cc(OC)cc(C(=O)Nc2nc3ccccc3[nH]2)c1,3.0,1.6,-3.5,1.8,0.1,nt,nt
COc1ccc(C(=O)Nc2ccc3c(c2)C(=O)N(C)[C@H]2CC[C@H](CC(=O)NCC4CC4)O[C@@H]2CO3)cc1,13.0,3.4,7.6,nt,-1.9,nt,nt
COc1ccc(C(C#N)CC(=O)c2ccc3c(c2)OCO3)cc1OC (configuration not stated),-2.2,3.1,0.2,-6.9,2.7,nt,nt
CC1(Cc2ccc3c(c2)OCO3)C(=O)Nc2ccc(-c3cccc(C(F)(F)F)c3)cc21 (configuration not stated),-0.4,-3.8,0.1,7.7*,-10.5,-2.5,-0.2
CC1CCN(C(=O)c2ccc(N3CCOCC3)c([N+](=O)[O-])c2)CC1,-2.6,-8.6,-1.4,8.9*,-0.9,-2.9,-0.7
Cc1[nH]n(-c2ccccc2)c(=O)c1C(C[N+](=O)[O-])c1ccccc1Cl (configuration not stated),-7.6,-3.4,-7.6,2.5,3.2,nt,nt
CCCS(=O)(=O)N1CCN(S(=O)(=O)c2ccccc2[N+](=O)[O-])CC1,-1.6,-0.3,2.8,nt,-17.6,nt,nt
CCOc1ccc(C(C(=O)NCC2CCCO2)N(C(=O)c2snc(C(N)=O)c2N)c2ccc3c(c2)OCCO3)cc1 (configuration not stated),1.8,-7.7,0.5,16.0*,-4.1,23.1*,-0.1
CC(=O)NC(c1ccc(C)cc1)c1cc(Cl)c2cccnc2c1O (configuration not stated),-5.6,0.3,-2.7,7.0*,-4.6,6.1,2.1
CCOCC(=O)N1CCc2ccccc21,5.9,-2.2,0.6,6.3*,4.1,-1.1,2.1
Cc1ccc(S(=O)(=O)/N=C2\C=C(NS(=O)(=O)c3ccccc3)C(=O)c3ccccc32)c(C)c1,-16.7,1.7,-2.3,0.1,3.4,nt,nt
CC1C=CCC2C(=O)N(c3cccc(C(=O)NCc4ccccc4)c3)C(=O)C12 (configuration not stated),-0.7,2.1,-1.1,7.8*,8.9,-1.9,0.2
CN1C(=O)c2cc(NC(=O)C3CCCCC3)ccc2OC[C@H]2O[C@@H](CC(=O)NC3CCCC3)CC[C@H]21,-5.1,0.2,-1.2,nt,2.7,nt,nt
C/C(=N/NC(=O)Nc1ccccc1)c1ccc(C)cc1,-0.4,0.3,-0.4,1.8,-14.0,nt,nt
O=C(C[n+]1cccc(CNC(=O)c2ccc(OC(F)F)cc2)c1)Nc1cc(C(F)(F)F)ccc1Cl,-1.1,-3.6,0.9,-0.3,-12.2,nt,nt
CCOC(=O)c1cc(-c2ccc(N3CCOCC3)cc2)nn1-c1ccccc1,3.5,-1.1,4.9,1.4,6.1,nt,nt
CCOC(=O)C1=C(COC(=O)COc2ccc(C(C)=O)cc2)NC(=O)NC1C (configuration not stated),-3.7,-5.4,0.0,-1.4,-9.5,nt,nt
COc1ccc(/C=C/CN2CCC(Oc3ccc(C(=O)N4CCCCC4)cc3)CC2)cc1,3.9,-0.1,-1.7,7.2*,10.5,2.8,-0.6
CCOC(=O)c1ccc(NC(=O)CSc2nncn2-c2cccnc2)cc1,-1.4,-0.5,-0.3,7.8*,-3.0,1.9,-0.6
Nc1cc2nsnc2cc1Br,3.3,48.2*,4.4,10.2*,92.0*,26.5*,9.5*
CCCSc1nnc(CSc2nc(C)cc(C)n2)n1C,-0.3,7.3,0.3,19.8*,-5.6,14.8*,2.6
CC(NC(=O)c1cc2c(=O)n(C)c3ccccc3c2n1C)c1ccc2c(c1)OCCO2 (configuration not stated),-2.8,1.1,-1.0,7.6*,8.1,10.6*,-1.5
CC(=O)Nc1ccc(CNc2nc(NCC3CC3)nc3ccsc23)cc1,1.8,3.8,4.2,7.2*,-10.8,4.8,-1.4
SMILES,MBD2 inh,LEDGF integ inh,UHRF1 MBD2 ctr,Rin1 Abl inh,TDP2 inh,Rin1-Abl confirm,GFP quencher
COc1cc2c(cc1OC)C(c1ccc(Br)cc1)NC(=O)C2 (configuration not stated),1.2,-4.6,2.3,-1.7,-6.0,nt,nt
CC(=O)Nc1ccc(NC(=O)CSc2nnc(-c3ccccc3)n2Cc2ccc3c(c2)OCO3)cc1,-1.1,-3.0,5.4,7.8*,0.9,3.9,0.4
Cc1ccccc1CNC(=O)C1CCC(CNS(=O)(=O)c2cccc3cccnc23)CC1 (configuration not stated),-2.7,0.7,-1.0,nt,9.1,nt,nt
COc1ccc(C(=O)c2cc3c(cc2[N+](=O)[O-])OCCO3)cc1,4.0,-2.1,-0.8,1.4,0.6,nt,nt
COc1ccc(-c2ccnc3c(C(=O)O)cnn23)cc1,4.8,-4.4,0.6,9.6*,4.2,-3.3,-1.7
CCCc1cc(=O)[nH]c(SCC(=O)NC2CCCCCCC2)n1,-4.2,4.6,5.5,9.1*,-19.6,0.7,-0.6
CCOC(=O)[C@]12CCCCC/C=C\1N(CCc1ccc(Cl)cc1)C(=O)[C@H]2CC(=O)NCCCCc1ccccc1,-1.2,-3.0,2.0,nt,-2.0,nt,nt
O=c1[nH]c(CSc2nnnn2-c2ccccc2)nc2ccccc12,-9.3,-1.9,-1.9,9.8*,-5.1,1.4,0.8
COc1ccccc1/C=C/CN1CCC(Oc2ccc(C(=O)N3CCCCC3)cc2)CC1,-6.7,-1.5,1.7,10.4*,0.1,8.4*,-1.2
COc1cccc(C(NC(C)=O)c2ccc3cccnc3c2O)c1 (configuration not stated),-3.2,-5.5,-6.6,6.7*,-16.5,9.6*,1.9
CCOC(=O)[C@]12CCCC=C1N(Cc1ccc(OC)cc1)C(=O)[C@@H]2CC(=O)N1CCN(C(=O)C2CC2)CC1,-2.9,0.6,0.8,nt,-3.9,nt,nt
C/C(=N\OC(=O)Nc1ccccc1)c1ccc(C)cc1,2.5,-1.2,0.0,6.4*,11.5,-0.9,-0.1
O=C(O)c1cc(-c2ccc(/C=C3\NC(=O)N(c4ccccc4)C3=O)o2)ccc1Cl,5.2,4.9,15.9,-2.1,2.9,nt,nt
CN(C)S(=O)(=O)c1ccc(C(=O)OC2CCOC2=O)cc1 (configuration not stated),0.7,1.2,-0.3,6.9*,4.9,0.6,-2.3
